Results from ChEMBL document CHEMBL5257161, “Mycobacterium tuberculosis CitA activity is modulated by cysteine oxidation and pyruvate binding” (RSC Med Chem, 2023).

Molecular target: T1, Putative citrate synthase 2 (Mycobacterium tuberculosis, UniProt P9WPD3)
T1 sequence (P9WPD3 whole entry): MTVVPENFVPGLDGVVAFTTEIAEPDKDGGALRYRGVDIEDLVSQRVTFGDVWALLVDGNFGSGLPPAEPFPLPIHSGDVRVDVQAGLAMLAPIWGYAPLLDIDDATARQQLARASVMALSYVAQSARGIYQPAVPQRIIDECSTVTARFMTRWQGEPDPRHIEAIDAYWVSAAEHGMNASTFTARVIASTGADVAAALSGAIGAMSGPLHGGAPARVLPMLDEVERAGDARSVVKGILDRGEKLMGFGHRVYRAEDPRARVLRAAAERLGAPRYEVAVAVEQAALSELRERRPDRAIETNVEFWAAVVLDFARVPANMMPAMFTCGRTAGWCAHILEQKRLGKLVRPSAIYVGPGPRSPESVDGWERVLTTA
Experiment: Inhibition of Mycobacterium tuberculosis CitA expressed in Escherichia coli cell by UV spectrophotometric based analysis
Method in brief: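 Michael acceptor compounds were added directly to the DTNB/OAA/AcCoA reaction with 10 nM CitA in 50 mM Tris pH 8.0 at 25 °C, read at 412 nm. The screen used 20 μM compound. Dose–response data were fitted to the Hill equation for apparent IC50. A control measured how fast the compounds react with reaction components.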

SMILES	IC50
C=C1C(=O)OC2(C(=O)Nc3ccccc32)C1c1ccccc1 (configuration not stated)	10.9 µM
C=C1CC2(OC1=O)C(=O)Nc1ccc(I)cc12 (configuration not stated)	6.6 µM
